Measured values published in ChEMBL document CHEMBL2321690, “New betulinic acid derivatives for bevirimat-resistant human immunodeficiency virus type-1” (J Med Chem, 2013).
pIC50: −log10 of the molar value.

Key:
[1] = system: Human immunodeficiency virus 1; assay: Antiviral activity against 0.001 MOI bevirimat-resistant Human immunodeficiency virus 1 NL4-3 harboring gag V370A mutant infected in human MT4 cells assessed as inhibition of viral replication measured 4 days post infection by ELISA; format: functional, organism-based; conditions: Human immunodeficiency virus 1, NL4-3, MT4, 96 h
In short: (§1)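 Mutations introduced into pNL4-3 by site-directed mutagenesis. MT4 cells infected with wild-type NL4-3 or resistant variant at 0.001 TCID50/cell in presence of graded compound concentrations. Supernatant p24 measured by ELISA on day 4 post-infection. IC50 is the concentration reducing p24 by 50%, reported as mean ± SD with the number of tests given per value.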

[2] = system: Human immunodeficiency virus 1; assay: Antiviral activity against 0.001 MOI wild type Human immunodeficiency virus 1 NL4-3 infected in human MT4 cells assessed as inhibition of viral replication measured 4 days post infection by ELISA; format: functional, organism-based; conditions: Human immunodeficiency virus 1, NL4-3, MT4, 96 h; in short: as §1
MT4 = assay: Cytotoxicity against human MT4 cells for 4 days; format: cell-based; conditions: mt4, 96 h
In short: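 MT4 cells cultured with various compound concentrations for 4 days. Viability read by a CytoTox-Glo luminescent cytotoxicity assay. CC50 is the concentration reducing viable cells by 50%.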

| SMILES | pIC50 [1] | pIC50 [2] | CC50 (MT4) [nM] |
| --- | --- | --- | --- |
| C=C(C)[C@@H]1CC[C@]2(C(=O)NCCCCCCCCCNC(=O)CNC(=O)OC(C)(C)C)CC[C@]3(C)[C@H](CC[C@@H]4[C@@]5(C)CC[C@H](OC(=O)CC(C)(C)C(=O)O)C(C)(C)[C@@H]5CC[C@]43C)[C@@H]12 | 5.98 | 7.70 | > 10000 |
| C=C(C)[C@@H]1CC[C@]2(C(=O)NCCCCCCCCCNC(=O)[C@H](CC(N)=O)NC(=O)OC(C)(C)C)CC[C@]3(C)[C@H](CC[C@@H]4[C@@]5(C)CC[C@H](OC(=O)CC(C)(C)C(=O)O)C(C)(C)[C@@H]5CC[C@]43C)[C@@H]12 | 6.47 | 7.40 | 8300 |
| C=C(C)[C@@H]1CC[C@]2(C(=O)NCCCCCCCC(=O)N[C@@H](CCC(N)=O)C(=O)OC)CC[C@]3(C)[C@H](CC[C@@H]4[C@@]5(C)CC[C@H](OC(=O)CC(C)(C)C(=O)O)C(C)(C)[C@@H]5CC[C@]43C)[C@@H]12 | < 5.30 | 7.30 | > 10000 |
| C=C(C)[C@@H]1CC[C@]2(C(=O)NCCCCCCCCC(=O)NCCC#N)CC[C@]3(C)[C@H](CC[C@@H]4[C@@]5(C)CC[C@H](OC(=O)CC(C)(C)C(=O)O)C(C)(C)[C@@H]5CC[C@]43C)[C@@H]12 | 6.48 | 6.82 | > 10000 |
| C=C(C)[C@@H]1CC[C@]2(C(=O)NCCCCCCCCC(=O)N[C@@H](Cc3ccccc3)C(=O)OC)CC[C@]3(C)[C@H](CC[C@@H]4[C@@]5(C)CC[C@H](OC(=O)CC(C)(C)C(=O)O)C(C)(C)[C@@H]5CC[C@]43C)[C@@H]12 | 5.89 | 7.15 | > 10000 |
| C=C(C)[C@@H]1CC[C@]2(C(=O)NCCCCCCC(=O)N[C@@H](CCC(N)=O)C(=O)OC)CC[C@]3(C)[C@H](CC[C@@H]4[C@@]5(C)CC[C@H](OC(=O)CC(C)(C)C(=O)O)C(C)(C)[C@@H]5CC[C@]43C)[C@@H]12 | 5.61 | 7.30 | > 10000 |
| C=C(C)[C@@H]1CC[C@]2(C(=O)NCCCCCCCCC(=O)NCC(=O)O)CC[C@]3(C)[C@H](CC[C@@H]4[C@@]5(C)CC[C@H](OC(=O)CC(C)(C)C(=O)O)C(C)(C)[C@@H]5CC[C@]43C)[C@@H]12 | 6.32 | 7.40 | > 10000 |
| C=C(C)[C@@H]1CC[C@]2(C(=O)NCCCCCCCCC(=O)N[C@@H](CCC(N)=O)C(=O)OC(C)(C)C)CC[C@]3(C)[C@H](CC[C@@H]4[C@@]5(C)CC[C@H](OC(=O)CC(C)(C)C(=O)O)C(C)(C)[C@@H]5CC[C@]43C)[C@@H]12 | 6.09 | 8.00 | > 10000 |
| C=C(C)[C@@H]1CC[C@]2(C(=O)NCCCCCCCNC(=O)[C@H](C)NC(=O)OC(C)(C)C)CC[C@]3(C)[C@H](CC[C@@H]4[C@@]5(C)CC[C@H](OC(=O)CC(C)(C)C(=O)O)C(C)(C)[C@@H]5CC[C@]43C)[C@@H]12 | 6.43 | 8.00 | 7900 |
| C=C(C)[C@@H]1CC[C@]2(C(=O)NCCCCCCCNC(=O)[C@H](CCC(N)=O)NC(=O)OC(C)(C)C)CC[C@]3(C)[C@H](CC[C@@H]4[C@@]5(C)CC[C@H](OC(=O)CC(C)(C)C(=O)O)C(C)(C)[C@@H]5CC[C@]43C)[C@@H]12 | 5.59 | 8.00 | > 10000 |
| C=C(C)[C@@H]1CC[C@]2(C(=O)NCCCCCCCCCNC(=O)[C@H](C)NC(=O)OC(C)(C)C)CC[C@]3(C)[C@H](CC[C@@H]4[C@@]5(C)CC[C@H](OC(=O)CC(C)(C)C(=O)O)C(C)(C)[C@@H]5CC[C@]43C)[C@@H]12 | 5.80 | 7.30 | > 10000 |
| C=C(C)[C@@H]1CC[C@]2(C(=O)NCCCCCCCCNC(=O)[C@H](CCC(N)=O)NC(=O)OC(C)(C)C)CC[C@]3(C)[C@H](CC[C@@H]4[C@@]5(C)CC[C@H](OC(=O)CC(C)(C)C(=O)O)C(C)(C)[C@@H]5CC[C@]43C)[C@@H]12 | 6.44 | 7.52 | > 10000 |
